Results as given in ChEMBL document CHEMBL3046583, “Design, synthesis, and insecticidal activity of novel pyrazole derivatives containing α-hydroxymethyl-N-benzyl carboxamide, α-chloromethyl-N-benzyl carboxamide, and 4,5-dihydrooxazole moieties” (2012).
Calls of active or inactive are those of the source. The rule behind the calls is not given here.

Key:
Tetranychus cinnabarinus [1] = assay: Acaricidal activity against Tetranychus cinnabarinus (carmine spider mite) adults at 600 mg/kg by leaf dip method; format: functional
Helicoverpa armigera [2] = assay: Stomach toxicity against third-instars Helicoverpa armigera assessed as larvicidal activity at 11 mg/kg at 25 +/- 1 degC after 3 days; format: functional
In short: (§1)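 Diet-incorporation assay on third-instar larvae. Samples dissolved in acetone to the desired final concentrations; 3 mL of test solution mixed evenly into about 27 g of prepared feed, then dispensed into 24-well plates. Run in triplicate at 25 ± 1 °C. Dead/alive scoring 3 days after treatment; mortality corrected by Abbott's formula on a 0–100 scale.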

Plutella xylostella [3] = assay: Stomach toxicity against Plutella xylostella (diamondback moth) assessed as larvicidal activity at 600 mg/kg by leaf dip method; format: functional
Plutella xylostella [4] = assay: Stomach toxicity against Plutella xylostella (diamondback moth) assessed as larvicidal activity at 200 mg/kg by leaf dip method; format: functional
Helicoverpa armigera [5] = assay: Stomach toxicity against third-instars Helicoverpa armigera assessed as larvicidal activity at 110 mg/kg at 25 +/- 1 degC after 3 days; format: functional; in short: as §1
Culex pipiens pallens [6] = assay: Larvicidal activity against Culex pipiens pallens (mosquito) at 5 mg/kg; format: functional
Tetranychus cinnabarinus [7] = assay: Acaricidal activity against Tetranychus cinnabarinus (carmine spider mite) eggs at 600 mg/kg by leaf dip method; format: functional, Egg
Culex pipiens pallens [8] = assay: Larvicidal activity against Culex pipiens pallens (mosquito) at 1 mg/kg; format: functional
Helicoverpa armigera [9] = assay: Stomach toxicity against third-instars Helicoverpa armigera assessed as larvicidal activity at 22 mg/kg at 25 +/- 1 degC after 3 days; format: functional; in short: as §1
Aphis craccivora [10] = assay: Larvicidal activity against Aphis craccivora (cowpea aphid) at 600 mg/kg by leaf dip method; format: functional
Helicoverpa armigera [11] = assay: Stomach toxicity against third-instars Helicoverpa armigera assessed as larvicidal activity at 55 mg/kg at 25 +/- 1 degC after 3 days; format: functional; in short: as §1
Tetranychus cinnabarinus [12] = assay: Acaricidal activity against Tetranychus cinnabarinus (carmine spider mite) eggs at 200 mg/kg by leaf dip method; format: functional, Egg
Helicoverpa armigera [13] = assay: Stomach toxicity against third-instars Helicoverpa armigera assessed as larvicidal activity at 5.5 mg/kg at 25 +/- 1 degC after 3 days; format: functional; in short: as §1
Aphis craccivora [14] = assay: Larvicidal activity against Aphis craccivora (cowpea aphid) at 200 mg/kg by leaf dip method; format: functional
Culex pipiens pallens [15] = assay: Larvicidal activity against Culex pipiens pallens (mosquito) at 2 mg/kg; format: functional
Tetranychus cinnabarinus [16] = assay: Acaricidal activity against Tetranychus cinnabarinus (carmine spider mite) larvae at 600 mg/kg by leaf dip method; format: functional
Culex pipiens pallens [17] = assay: Larvicidal activity against Culex pipiens pallens (mosquito) at 0.5 mg/kg; format: functional
Tetranychus cinnabarinus [18] = assay: Acaricidal activity against Tetranychus cinnabarinus (carmine spider mite) larvae at 200 mg/kg by leaf dip method; format: functional
Tetranychus cinnabarinus [19] = assay: Acaricidal activity against Tetranychus cinnabarinus (carmine spider mite) adults at 200 mg/kg by leaf dip method; format: functional
Plutella xylostella [20] = assay: Antifeedant activity against Plutella xylostella (diamondback moth) at 200 to 600 mg/kg by leaf dip method; format: functional, organism-based
Helicoverpa armigera [21] = assay: Stomach toxicity against third-instars Helicoverpa armigera assessed as larvicidal activity at 25 +/- 1 degC after 3 days; format: functional; in short: as §1
Culex pipiens pallens [22] = assay: Larvicidal activity against Culex pipiens pallens (mosquito); format: functional

Row | SMILES | Activity (Tetranychus cinnabarinus [1]) | Activity (Helicoverpa armigera [2]) | Activity (Plutella xylostella [3]) | Activity (Plutella xylostella [4]) | Activity (Helicoverpa armigera [5]) | Activity (Culex pipiens pallens [6]) | Activity (Tetranychus cinnabarinus [7]) | Activity (Culex pipiens pallens [8]) | Activity (Helicoverpa armigera [9]) | Activity (Aphis craccivora [10]) | Activity (Helicoverpa armigera [11]) | Activity (Tetranychus cinnabarinus [12]) | Activity (Helicoverpa armigera [13]) | Activity (Aphis craccivora [14]) | Activity (Culex pipiens pallens [15]) | Activity (Tetranychus cinnabarinus [16]) | Activity (Culex pipiens pallens [17]) | Activity (Tetranychus cinnabarinus [18]) | Activity (Tetranychus cinnabarinus [19]) | Activity (Plutella xylostella [20]) | other results
1 | CCc1nn(C)c(C(=O)NC(CCl)c2ccc(C(C)(C)C)cc2)c1Cl (centres undefined) | 0% | 20% | 90% | 30% | 100% | 100% | 34% | 40% | 100% | 100% | 100% | 30% | 0% | 100% | 100% | 30% | 0% | 0% |  |  | 
2 | CCc1nn(C)c(C2=NC(c3ccc(C(C)(C)C)cc3)CO2)c1Cl (centres undefined) | 30% | 70% | 50% | 30% | 100% | 100% | 20% | 50% | 100% | 90% | 100% | 0% | 40% | 50% | 100% | 45% | 0% | 30% | 10% |  | 
3 | CCc1nn(C)c(C(=O)NC(CCl)c2ccc(Oc3ccccc3)cc2)c1Cl (centres undefined) | 0% | 80% | 90% | 60% | 100% | 100% | 20% | 60% | 100% | 100% | 100% | 0% | 40% | 80% | 100% | 30% | 0% | 20% |  | Active | 
4 | CCc1cc(C(=O)NC(CCl)c2ccc(C(C)(C)C)cc2)n(C)n1 (centres undefined) | 30% | 90% | 30% | 15% | 100% | 60% | 80% |  | 100% | 80% | 100% | 40% | 60% | 65% | 0% | 20% |  | 0% | 0% |  | LC50 (Helicoverpa armigera [21]): 3.33 mg/kg
5 | CCc1cc(C2=NC(c3ccc(C(C)(C)C)cc3)CO2)n(C)n1 (centres undefined) | 100% | 0% | 60% | 45% | 100% | 100% | 100% | 0% | 40% | 98% | 100% | 95% |  | 90% | 60% | 90% |  | 80% | 95% | Active | 
6 | CCc1nn(C)c(C(=O)NCc2ccc(Oc3ccc(C)cc3)cc2)c1Cl [TOLFENPYRAD] |  | 100% | 100% | 100% | 100% |  |  |  | 100% |  | 100% |  | 70% |  |  |  |  |  |  |  | LC50 (Helicoverpa armigera [21]): 2.47 mg/kg
7 | CCc1nn(C)c(C(=O)NC(CCl)c2ccc(Cl)cc2)c1Cl (centres undefined) | 0% | 70% | 70% | 60% | 100% | 100% | 10% | 50% | 100% | 80% | 100% | 0% | 40% | 50% | 100% | 0% | 0% |  |  | Active | 
8 | CCc1nn(C)c(C2=NC(c3ccc(Oc4ccccc4)cc3)CO2)c1Cl (centres undefined) | 0% | 90% | 90% | 20% | 100% | 100% | 0% | 0% | 100% | 90% | 100% |  | 60% | 60% | 60% | 25% |  | 0% |  |  | LC50 (Helicoverpa armigera [21]): 2.8 mg/kg
9 | CCc1cc(C(=O)NC(CCl)c2ccc(Oc3ccccc3)cc2)n(C)n1 (centres undefined) | 50% | 0% | 45% | 30% | 100% | 100% | 50% | 100% | 40% | 100% | 100% | 40% |  | 95% | 100% | 40% | 60% | 30% | 0% |  | LC50 (Culex pipiens pallens [22]): 0.35 mg/kg
10 | CCc1nn(C)c(C(=O)NC(CO)c2ccc(Oc3ccccc3)cc2)c1Cl (centres undefined) | 0% | 40% | 60% | 20% | 100% | 100% | 15% | 40% | 70% | 100% | 100% | 0% | 0% | 50% | 100% | 30% | 0% | 0% |  |  | 
11 | CCc1nn(C)c(C(=O)NCc2ccc(C(C)(C)C)cc2)c1Cl [TEBUFENPYRAD] | 100% |  |  |  |  | 100% | 100% | 70% |  | 100% |  | 100% |  | 100% | 100% | 100% | 0% | 100% | 100% |  | LC50 (Culex pipiens pallens [22]): 0.61 mg/kg
12 | CCCCCOc1ccc(C2COC(c3c(Cl)c(CC)nn3C)=N2)cc1 (centres undefined) | 20% | 80% | 70% | 30% | 100% | 100% | 40% | 0% | 100% | 100% | 100% | 20% | 30% | 90% | 50% | 15% |  | 0% | 15% | Active | 
